# Test results reported in ChEMBL document CHEMBL4689842, “EUbOPEN Chemogenomics Library wave 1” (2021).
# Test system: U2OS
# Assay: Multiplex assay against U2OS
# Type: toxicity, cell-based
# Details: human
# Summary of the method: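 Live cells were stained at seeding with Hoechst33342, BioTracker Green Microtubule Cytoskeleton Dye, MitoTracker Red and Annexin V Alexa Fluor 680, then imaged on a CQ1 microscope at 37°C and 5% CO2 after compound addition. CellPathfinder machine-learning gating split cells into Hoechst high-intensity objects or normal cells. Normal cells were split into healthy, pyknosed or fragmented nuclei, and pyknosed cells into mitotic or apoptotic. Tubulin, mitochondrial-mass and membrane-permeability phenotypes are per cents of healthy-nucleus cells.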
# [1] = 12 h, 1 µM, compound concentration 1 uM, replicate 1
# [2] = 12 h, 1 µM, compound concentration 1 uM, replicate 2
# [3] = 12 h, 10 µM, compound concentration 10 uM, replicate 1
# [4] = 12 h, 10 µM, compound concentration 10 uM, replicate 2
# [5] = 24 h, 1 µM, compound concentration 1 uM, replicate 1
# [6] = 24 h, 1 µM, compound concentration 1 uM, replicate 2
# [7] = 24 h, 10 µM, compound concentration 10 uM, replicate 1
# [8] = 24 h, 10 µM, compound concentration 10 uM, replicate 2
# [9] = 48 h, 1 µM, compound concentration 1 uM, replicate 1
# [10] = 48 h, 1 µM, compound concentration 1 uM, replicate 2
# [11] = 48 h, 10 µM, compound concentration 10 uM, replicate 1
# [12] = 48 h, 10 µM, compound concentration 10 uM, replicate 2
compound,measurement,setting,value
Cc1ccccc1C(c1ccccc1C)N1C2CCC1CC(O)(c1ccccc1)C2 (configuration not stated),Population Healthy Nuclei (%),[1],82%
same,Population Mitotic Cells (%),[1],66%
same,Population Normal (%),[1],89%
same,Total Cell Count,[1],131
same,Population Healthy Nuclei (%),[2],81%
same,Population Mitotic Cells (%),[2],50%
same,Population Normal (%),[2],90%
same,Total Cell Count,[2],80
same,Population Healthy Nuclei (%),[3],73%
same,Population Mitotic Cells (%),[3],64%
same,Population Normal (%),[3],96%
same,Total Cell Count,[3],158
same,Population Healthy Nuclei (%),[4],81%
same,Population Mitotic Cells (%),[4],60%
same,Population Normal (%),[4],86%
same,Total Cell Count,[4],71
same,Population Healthy Nuclei (%),[5],82%
same,Population Mitotic Cells (%),[5],88%
same,Population Normal (%),[5],97%
same,Total Cell Count,[5],149
same,Population Healthy Nuclei (%),[6],77%
same,Population Mitotic Cells (%),[6],80%
same,Population Normal (%),[6],95%
same,Total Cell Count,[6],89
same,Population Healthy Nuclei (%),[7],74%
same,Population Mitotic Cells (%),[7],65%
same,Total Cell Count,[7],201
same,Population Healthy Nuclei (%),[8],65%
same,Population Mitotic Cells (%),[8],50%
same,Population Normal (%),[8],93%
same,Total Cell Count,[8],85
same,Population Healthy Nuclei (%),[9],89%
same,Population Mitotic Cells (%),[9],68%
same,Total Cell Count,[9],157
same,Population Healthy Nuclei (%),[10],88%
same,Population Mitotic Cells (%),[10],87%
same,Population Normal (%),[10],97%
same,Total Cell Count,[10],98
same,Population Healthy Nuclei (%),[11],71%
same,Population Mitotic Cells (%),[11],43%
same,Population Normal (%),[11],95%
same,Total Cell Count,[11],289
same,Population Healthy Nuclei (%),[12],68%
same,Population Mitotic Cells (%),[12],40%
same,Population Normal (%),[12],85%
same,Total Cell Count,[12],141
Cc1cccc(CN2CCN(C(c3ccccc3)c3ccc(Cl)cc3)CC2)c1.Cl.Cl (configuration not stated),Population Apoptotic (%),[1],27%
same,Population Fragmented Nuclei (%),[1],4%
same,Population Healthy Nuclei (%),[1],87%
same,Population Hoechst High Intensity Objects (%),[1],6%
same,Population Membrane Permeable-Phenotype (%),[1],3%
same,Population Mitochondria Different-Phenotype (%),[1],6%
same,Population Mitotic Cells (%),[1],72%
same,Population Normal (%),[1],93%
same,Population Pyknosed Nuclei (%),[1],7%
same,Population Tubulin-Different-Phenotype (%),[1],3%
same,Total Cell Count,[1],182
same,Population Apoptotic (%),[2],0%
same,Population Fragmented Nuclei (%),[2],16%
same,Population Healthy Nuclei (%),[2],79%
same,Population Hoechst High Intensity Objects (%),[2],8%
same,Population Membrane Permeable-Phenotype (%),[2],4%
same,Population Mitochondria Different-Phenotype (%),[2],26%
same,Population Mitotic Cells (%),[2],100%
same,Population Normal (%),[2],91%
same,Population Pyknosed Nuclei (%),[2],3%
same,Population Tubulin-Different-Phenotype (%),[2],23%
same,Total Cell Count,[2],48
same,Population Apoptotic (%),[3],54%
same,Population Fragmented Nuclei (%),[3],6%
same,Population Healthy Nuclei (%),[3],76%
same,Population Hoechst High Intensity Objects (%),[3],5%
same,Population Membrane Permeable-Phenotype (%),[3],4%
same,Population Mitochondria Different-Phenotype (%),[3],73%
same,Population Mitotic Cells (%),[3],45%
same,Population Normal (%),[3],94%
same,Population Pyknosed Nuclei (%),[3],16%
same,Population Tubulin-Different-Phenotype (%),[3],78%
same,Total Cell Count,[3],149
same,Population Apoptotic (%),[4],50%
same,Population Fragmented Nuclei (%),[4],14%
same,Population Healthy Nuclei (%),[4],72%
same,Population Hoechst High Intensity Objects (%),[4],6%
same,Population Membrane Permeable-Phenotype (%),[4],6%
same,Population Mitochondria Different-Phenotype (%),[4],61%
same,Population Mitotic Cells (%),[4],50%
same,Population Normal (%),[4],93%
same,Population Pyknosed Nuclei (%),[4],13%
same,Population Tubulin-Different-Phenotype (%),[4],47%
same,Total Cell Count,[4],58
same,Population Apoptotic (%),[5],45%
same,Population Fragmented Nuclei (%),[5],7%
same,Population Healthy Nuclei (%),[5],86%
same,Population Hoechst High Intensity Objects (%),[5],5%
same,Population Membrane Permeable-Phenotype (%),[5],2%
same,Population Mitochondria Different-Phenotype (%),[5],8%
same,Population Mitotic Cells (%),[5],54%
same,Population Normal (%),[5],94%
same,Population Pyknosed Nuclei (%),[5],6%
same,Population Tubulin-Different-Phenotype (%),[5],2%
same,Total Cell Count,[5],176
same,Population Apoptotic (%),[6],80%
same,Population Fragmented Nuclei (%),[6],18%
same,Population Healthy Nuclei (%),[6],73%
same,Population Hoechst High Intensity Objects (%),[6],10%
same,Population Membrane Permeable-Phenotype (%),[6],11%
same,Population Mitochondria Different-Phenotype (%),[6],13%
same,Population Mitotic Cells (%),[6],20%
same,Population Normal (%),[6],89%
same,Population Pyknosed Nuclei (%),[6],8%
same,Population Tubulin-Different-Phenotype (%),[6],22%
same,Total Cell Count,[6],47
same,Population Apoptotic (%),[7],42%
same,Population Fragmented Nuclei (%),[7],6%
same,Population Healthy Nuclei (%),[7],74%
same,Population Hoechst High Intensity Objects (%),[7],7%
same,Population Membrane Permeable-Phenotype (%),[7],2%
same,Population Mitochondria Different-Phenotype (%),[7],65%
same,Population Mitotic Cells (%),[7],57%
same,Population Normal (%),[7],92%
same,Population Pyknosed Nuclei (%),[7],19%
same,Population Tubulin-Different-Phenotype (%),[7],61%
same,Total Cell Count,[7],181
same,Population Apoptotic (%),[8],11%
same,Population Fragmented Nuclei (%),[8],10%
same,Population Healthy Nuclei (%),[8],77%
same,Population Hoechst High Intensity Objects (%),[8],5%
same,Population Membrane Permeable-Phenotype (%),[8],5%
same,Population Mitochondria Different-Phenotype (%),[8],63%
same,Population Mitotic Cells (%),[8],88%
same,Population Normal (%),[8],94%
same,Population Pyknosed Nuclei (%),[8],12%
same,Population Tubulin-Different-Phenotype (%),[8],45%
same,Total Cell Count,[8],67
same,Population Apoptotic (%),[9],30%
same,Population Fragmented Nuclei (%),[9],5%
same,Population Healthy Nuclei (%),[9],85%
same,Population Hoechst High Intensity Objects (%),[9],3%
same,Population Membrane Permeable-Phenotype (%),[9],1%
same,Population Mitochondria Different-Phenotype (%),[9],11%
same,Population Mitotic Cells (%),[9],69%
same,Population Normal (%),[9],96%
same,Population Pyknosed Nuclei (%),[9],8%
same,Population Tubulin-Different-Phenotype (%),[9],5%
same,Total Cell Count,[9],192
same,Population Apoptotic (%),[10],0%
same,Population Fragmented Nuclei (%),[10],9%
same,Population Healthy Nuclei (%),[10],84%
same,Population Hoechst High Intensity Objects (%),[10],7%
same,Population Membrane Permeable-Phenotype (%),[10],5%
same,Population Mitochondria Different-Phenotype (%),[10],16%
same,Population Mitotic Cells (%),[10],100%
same,Population Normal (%),[10],92%
same,Population Pyknosed Nuclei (%),[10],6%
same,Population Tubulin-Different-Phenotype (%),[10],24%
same,Total Cell Count,[10],45
same,Population Apoptotic (%),[11],54%
same,Population Fragmented Nuclei (%),[11],8%
same,Population Healthy Nuclei (%),[11],72%
same,Population Hoechst High Intensity Objects (%),[11],4%
same,Population Membrane Permeable-Phenotype (%),[11],3%
same,Population Mitochondria Different-Phenotype (%),[11],42%
same,Population Mitotic Cells (%),[11],45%
same,Population Normal (%),[11],95%
same,Population Pyknosed Nuclei (%),[11],18%
same,Population Tubulin-Different-Phenotype (%),[11],44%
same,Total Cell Count,[11],299
same,Population Apoptotic (%),[12],25%
same,Population Fragmented Nuclei (%),[12],12%
same,Population Healthy Nuclei (%),[12],71%
same,Population Hoechst High Intensity Objects (%),[12],5%
same,Population Membrane Permeable-Phenotype (%),[12],7%
same,Population Mitochondria Different-Phenotype (%),[12],30%
same,Population Mitotic Cells (%),[12],75%
same,Population Normal (%),[12],94%
same,Population Pyknosed Nuclei (%),[12],16%
same,Population Tubulin-Different-Phenotype (%),[12],18%
same,Total Cell Count,[12],95
O=c1[nH]c2ccccc2n1C1CCN(Cc2ccc(-c3[nH]c4cc5ncnc5cc4nc3-c3ccccc3)cc2)CC1,Population Apoptotic (%),[1],44%
same,Population Fragmented Nuclei (%),[1],6%
same,Population Healthy Nuclei (%),[1],87%
same,Population Hoechst High Intensity Objects (%),[1],5%
same,Population Membrane Permeable-Phenotype (%),[1],37%
same,Population Mitochondria Different-Phenotype (%),[1],11%
same,Population Mitotic Cells (%),[1],55%
same,Population Normal (%),[1],94%
same,Population Pyknosed Nuclei (%),[1],5%
same,Population Tubulin-Different-Phenotype (%),[1],24%
same,Total Cell Count,[1],162
same,Population Apoptotic (%),[2],37%
same,Population Fragmented Nuclei (%),[2],7%
same,Population Healthy Nuclei (%),[2],85%
same,Population Hoechst High Intensity Objects (%),[2],8%
same,Population Membrane Permeable-Phenotype (%),[2],25%
same,Population Mitochondria Different-Phenotype (%),[2],16%
same,Population Mitotic Cells (%),[2],62%
same,Population Normal (%),[2],91%
same,Population Pyknosed Nuclei (%),[2],7%
same,Population Tubulin-Different-Phenotype (%),[2],23%
same,Total Cell Count,[2],124
same,Population Apoptotic (%),[3],30%
same,Population Fragmented Nuclei (%),[3],19%
same,Population Healthy Nuclei (%),[3],66%
same,Population Hoechst High Intensity Objects (%),[3],4%
same,Population Membrane Permeable-Phenotype (%),[3],29%
same,Population Mitochondria Different-Phenotype (%),[3],61%
same,Population Mitotic Cells (%),[3],69%
same,Population Normal (%),[3],95%
same,Population Pyknosed Nuclei (%),[3],13%
same,Population Tubulin-Different-Phenotype (%),[3],100%
same,Total Cell Count,[3],173
same,Population Apoptotic (%),[4],46%
same,Population Fragmented Nuclei (%),[4],38%
same,Population Healthy Nuclei (%),[4],51%
same,Population Hoechst High Intensity Objects (%),[4],7%
same,Population Membrane Permeable-Phenotype (%),[4],54%
same,Population Mitochondria Different-Phenotype (%),[4],75%
same,Population Mitotic Cells (%),[4],53%
same,Population Normal (%),[4],92%
same,Population Pyknosed Nuclei (%),[4],9%
same,Total Cell Count,[4],142
same,Population Apoptotic (%),[5],42%
same,Population Fragmented Nuclei (%),[5],7%
same,Population Healthy Nuclei (%),[5],83%
same,Population Hoechst High Intensity Objects (%),[5],5%
same,Population Membrane Permeable-Phenotype (%),[5],31%
same,Population Mitochondria Different-Phenotype (%),[5],12%
same,Population Mitotic Cells (%),[5],57%
same,Population Normal (%),[5],94%
same,Population Pyknosed Nuclei (%),[5],9%
same,Population Tubulin-Different-Phenotype (%),[5],16%
same,Total Cell Count,[5],211
same,Population Apoptotic (%),[6],41%
same,Population Healthy Nuclei (%),[6],81%
same,Population Hoechst High Intensity Objects (%),[6],3%
same,Population Membrane Permeable-Phenotype (%),[6],14%
same,Population Mitochondria Different-Phenotype (%),[6],15%
same,Population Mitotic Cells (%),[6],58%
same,Population Normal (%),[6],96%
same,Population Pyknosed Nuclei (%),[6],11%
same,Total Cell Count,[6],157
same,Population Apoptotic (%),[7],55%
same,Population Fragmented Nuclei (%),[7],19%
same,Population Healthy Nuclei (%),[7],50%
same,Population Hoechst High Intensity Objects (%),[7],6%
same,Population Membrane Permeable-Phenotype (%),[7],53%
same,Population Mitochondria Different-Phenotype (%),[7],91%
same,Population Mitotic Cells (%),[7],44%
same,Population Normal (%),[7],93%
same,Population Pyknosed Nuclei (%),[7],30%
same,Total Cell Count,[7],174
same,Population Apoptotic (%),[8],80%
same,Population Fragmented Nuclei (%),[8],28%
same,Population Healthy Nuclei (%),[8],38%
same,Population Hoechst High Intensity Objects (%),[8],14%
same,Population Membrane Permeable-Phenotype (%),[8],72%
same,Population Mitochondria Different-Phenotype (%),[8],88%
same,Population Mitotic Cells (%),[8],19%
same,Population Normal (%),[8],85%
same,Population Pyknosed Nuclei (%),[8],32%
same,Population Tubulin-Different-Phenotype (%),[8],100%
same,Total Cell Count,[8],130
